Activity calls are given as the source filed them. No cut-off for these calls is given here. Starred links: 1 amine or outer side, 2 acyl side, 3 side chain; linkers in the order of their positions; H or OH if unused. Non-standard residues stand in square brackets, D forms with d. Residues, ends and D or L forms follow the SMILES beside them. *: point of attachment. X5 = O=C1N[C@H]2[C@H](CS[C@H]2CCCCC(=O)OCCOCCOCCN([C@@H](Cc2ccc(C(=O)c3ccccc3)cc2)C(=O)[*:2])[*:1])N1; X1 = NCCCC[C@@H](C(=O)[*:2])N(CCOCCOCCOC(=O)CCCC[C@@H]1SC[C@@H]2NC(=O)N[C@@H]21)[*:1]; Lys(Dde) = CC(NCCCC[C@H](N)C(=O)O)=C1C(=O)CC(C)(C)CC1=O; X4 = O=C1N[C@H]2[C@H](CS[C@H]2CCCCC(=O)OCCOCCOCCOCN*)N1; X2 = C/C(=C\C*)CC/C=C(\C)COCc1cccc(C(=O)c2ccccc2)c1; Bpa = N[C@@H](Cc1ccc(C(=O)c2ccccc2)cc1)C(=O)O; Dnp = O=[N+]([O-])c1ccc(*)c([N+](=O)[O-])c1; X3 = C/C(=C\C*)COCc1cccc(C(=O)c2ccccc2)c1; Farnesyl = CC(C)=CCC/C(C)=C/CC/C(C)=C/C*; Suc = O=C(CCC(=O)[*:2])[*:1]; 2Abz = Nc1ccccc1C(=O)O
Legend:
Saccharomyces cerevisiae [1] = test: Binding affinity to Rce1p in yeast membrane at 15 uM measured 20 mins post irradiation by pull-down-Western blot analysis; type: cell membranes
Summary of the method: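 Biotinylated probes at 15 μM were mixed with membranes (0.25 μg/μL) from the RCE1-HA rce1Δ ste24Δ yeast strain in 100 mM Hepes, 5 mM MgCl2, pH 7.5. Samples were irradiated at 2537 Å for 20 min at 4 °C. Protein was precipitated and pulled down on streptavidin for 4 h at 4 °C, then separated by 12% SDS-PAGE. Detection was by anti-HA Western blot with ECL, followed by densitometry.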

Saccharomyces cerevisiae [2] = test: Ratio of Vmax to Km for Rce1p in yeast membrane assessed as release of -K(Dnp)IM tripeptide measured per mg protein by fluorescence-based proteolytic assay; type: cell membranes
Summary of the method: (§1)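 Enzyme was carbonate-washed membranes from S. cerevisiae overexpressing HA-tagged yeast Rce1p as the sole CAAX protease. Membranes were preincubated 10 min at 30 °C, then added to the Abz/Dnp fluorogenic farnesyl peptide: 10 concentrations, 0–45 or 0–50 μM final, 0.25 mg/mL membrane protein, Hepes/MgCl2 pH 7.5. Fluorescence (340/420 nm) was read every 30–60 s for 1 h at 30 °C. RFU were converted to product using a trypsin standard curve to give KM and Vmax. Runs were done in two or five replicates.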

Saccharomyces cerevisiae [3] = test: Activity of Rce1p in yeast membrane assessed as release of -K(Dnp)IM tripeptide measured per mg protein by fluorescence-based proteolytic assay; type: cell membranes; summary of the method: as §1
Saccharomyces cerevisiae [4] = test: Competitive binding affinity to Rce1p active site in yeast membrane at 15 uM measured 30 mins post irradiation by Western blot analysis in presence of 50 uM Abz-KSKTKC(Fr)K(Dnp)IM; type: cell membranes
Summary of the method: (§2)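 RCE1-HA membranes (0.25 μg/μL) were irradiated at 2537 Å with 15 μM probe for 30 min at 4 °C. The non-photoreactive farnesylated substrate was present at 50 or 100 μM, in Hepes/MgCl2 pH 7.5. Samples were taken through streptavidin pull-down, SDS-PAGE, anti-HA Western blot with ECL, and densitometry across four replicate experiments.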

Saccharomyces cerevisiae [5] = test: Competitive binding affinity to Rce1p active site in yeast membrane at 15 uM measured 30 mins post irradiation by Western blot analysis in presence of 100 uM Abz-KSKTKC(Fr)K(Dnp)IM; type: cell membranes; summary of the method: as §2
Saccharomyces cerevisiae [6] = test: Binding affinity to Rce1p in yeast membrane at 15 uM measured 30 mins post irradiation by time-course experiment; type: cell membranes
Summary of the method: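 Time course: RCE1-HA membranes (0.25 μg/μL) were irradiated at 2537 Å and 4 °C with 15 μM probe for 10–60 min, in 100 mM Hepes, 5 mM MgCl2, pH 7.5. Labelled protein was taken through streptavidin pull-down, SDS-PAGE and anti-HA Western blotting.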

Saccharomyces cerevisiae [7] = test: Binding affinity to Rce1p in yeast membrane at 15 uM after 30 mins by Western blot analysis; type: cell membranes
Summary of the method: (§3)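 Probe at 15 μM was irradiated at 2537 Å for 30 min at 4 °C in Hepes/MgCl2 pH 7.5, or left unirradiated. Membranes (0.25 μg/μL) came from RCE1-HA or Rce1p-lacking (rce1Δ ste24Δ) yeast strains. This was followed by streptavidin pull-down, SDS-PAGE and anti-HA Western blot with ECL detection.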

Saccharomyces cerevisiae [8] = test: Binding affinity to rce1/ste24-deficient yeast cell membrane at 15 uM measured 30 mins post irradiation by Western blot analysis; summary of the method: as §3
Saccharomyces cerevisiae [9] = test: Binding affinity to Rce1p in yeast membrane at 15 uM measured 30 mins post irradiation by Western blot analysis; type: cell membranes; summary of the method: as §3
Saccharomyces cerevisiae [10] = test: Activity of Rce1p in yeast membrane assessed as formation of Biotin-PEG3-KSK-Bpa-KC(Fr) at 20 uM after 4 hrs by RP-HPLC analysis; type: cell membranes
Summary of the method: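 Probe diluted to 20 or 40 μM in 100 mM Hepes, 5 mM MgCl2, pH 7.5. Carbonate-washed yeast membranes containing Rce1p were added to 0.25 mg/mL total protein and incubated at 35 °C for about 4 h. Material was cleaned up on C18 reversed-phase cartridges and analysed by C18 RP-HPLC with diode-array detection at 220 and 349 nm. Product identity was checked by ESI-MS/MS.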

Saccharomyces cerevisiae [11] = test: Binding affinity to rce1/ste24-deficient yeast cell membrane at 15 uM after 30 mins by Western blot analysis; summary of the method: as §3

SMILES: CC[C@H](C)[C@H](NC(=O)[C@@H](NC(=O)[C@H](CSC/C=C(\C)CC/C=C(\C)CCC=C(C)C)NC(=O)[C@H](CCCCN)NC(=O)[C@@H](NC(=O)[C@H](CCCCN)NC(=O)[C@H](Cc1ccc(C(=O)c2ccccc2)cc1)NC(=O)[C@H](CCCCN)NCCOCCOCCOC(=O)CCCC[C@@H]1SC[C@@H]2NC(=O)N[C@@H]21)[C@@H](C)O)C(C)C)C(=O)N[C@@H](CCSC)C(=O)O (H-[X1][Bpa]KTKC(Farnesyl)VIM-OH)
- Activity (Saccharomyces cerevisiae [1]): Active

SMILES: CC[C@H](C)[C@H](NC(=O)[C@@H](NC(=O)[C@H](CSC/C=C(\C)CC/C=C(\C)CCC=C(C)C)NC(=O)[C@H](CCCCN)NC(=O)[C@@H](NC(=O)[C@H](CCCCN)NC(=O)[C@H](CO)NC(=O)[C@H](Cc1ccc(C(=O)c2ccccc2)cc1)NCCOCCOCCOC(=O)CCCC[C@@H]1SC[C@@H]2NC(=O)N[C@@H]21)[C@@H](C)O)C(C)C)C(=O)N[C@@H](CCSC)C(=O)O (H-[X5]SKTKC(Farnesyl)VIM-OH)
- Activity (Saccharomyces cerevisiae [1]): Active

SMILES: CC[C@H](C)[C@H](NC(=O)[C@H](CCCCNc1ccc([N+](=O)[O-])cc1[N+](=O)[O-])NC(=O)[C@H](CSC/C=C(\C)COCc1cccc(C(=O)c2ccccc2)c1)NC(=O)[C@H](CCCCN)NC(=O)[C@@H](NC(=O)[C@H](CCCCN)NC(=O)[C@H](CO)NC(=O)[C@H](CCCCN)NC(=O)c1ccccc1N)[C@@H](C)O)C(=O)N[C@@H](CCSC)C(=O)O (H-[2Abz]KSKTKC(X3)K(Dnp)IM-OH)
- Vmax/Km (Saccharomyces cerevisiae [2]): 4.8 ×10⁻⁵ L/min
- Km (Saccharomyces cerevisiae [3]): 1.9 µM
- Vmax (Saccharomyces cerevisiae [3]): 0.093 nmol/min/mg

SMILES: CC[C@H](C)[C@H](NC(=O)[C@H](CCCCNc1ccc([N+](=O)[O-])cc1[N+](=O)[O-])NC(=O)[C@H](CSC/C=C(\C)CC/C=C(\C)COCc1cccc(C(=O)c2ccccc2)c1)NC(=O)[C@H](CCCCN)NC(=O)[C@@H](NC(=O)[C@H](CCCCN)NC(=O)[C@H](CO)NC(=O)[C@H](CCCCN)NC(=O)[C@H](CCCCNC(C)=C1C(=O)CC(C)(C)CC1=O)NC(=O)CCC(=O)NCOCCOCCOCCOC(=O)CCCC[C@@H]1SC[C@@H]2NC(=O)N[C@@H]21)[C@@H](C)O)C(=O)N[C@@H](CCSC)C(=O)O ({X4-Suc}-[Lys(Dde)]KSKTKC(X2)K(Dnp)IM-OH)
- Activity (Saccharomyces cerevisiae [1]): Active

SMILES: CC[C@H](C)[C@H](NC(=O)[C@@H](NC(=O)[C@H](CSC/C=C(\C)CC/C=C(\C)CCC=C(C)C)NC(=O)[C@H](CCCCN)NC(=O)[C@H](Cc1ccc(C(=O)c2ccccc2)cc1)NC(=O)[C@H](CCCCN)NC(=O)[C@H](CO)NC(=O)[C@H](CCCCN)NCCOCCOCCOC(=O)CCCC[C@@H]1SC[C@@H]2NC(=O)N[C@@H]21)C(C)C)C(=O)N[C@@H](CCSC)C(=O)O (H-[X1]SK[Bpa]KC(Farnesyl)VIM-OH)
- Activity (Saccharomyces cerevisiae [4]): 84%
- Activity (Saccharomyces cerevisiae [5]): 7%
- Activity (Saccharomyces cerevisiae [6]): Active
- Activity (Saccharomyces cerevisiae [7]): inactive
- Activity (Saccharomyces cerevisiae [8]): inactive
- Activity (Saccharomyces cerevisiae [1]): Active
- Activity (Saccharomyces cerevisiae [9]): Active
- Activity (Saccharomyces cerevisiae [10]): Active
- Activity (Saccharomyces cerevisiae [11]): inactive

SMILES: CC[C@H](C)[C@H](NC(=O)[C@H](CCCCNc1ccc([N+](=O)[O-])cc1[N+](=O)[O-])NC(=O)[C@H](CSC/C=C(\C)COCc1cccc(C(=O)c2ccccc2)c1)NC(=O)[C@H](CCCCN)NC(=O)[C@@H](NC(=O)[C@H](CCCCN)NC(=O)[C@H](CO)NC(=O)[C@H](CCCCN)NC(=O)[C@H](CCCCNC(C)=C1C(=O)CC(C)(C)CC1=O)NC(=O)CCC(=O)NCOCCOCCOCCOC(=O)CCCC[C@@H]1SC[C@@H]2NC(=O)N[C@@H]21)[C@@H](C)O)C(=O)N[C@@H](CCSC)C(=O)O ({X4-Suc}-[Lys(Dde)]KSKTKC(X3)K(Dnp)IM-OH)
- Activity (Saccharomyces cerevisiae [1]): Active

SMILES: CC[C@H](C)[C@H](NC(=O)[C@H](CCCCNc1ccc([N+](=O)[O-])cc1[N+](=O)[O-])NC(=O)[C@H](CSC/C=C(\C)CC/C=C(\C)CCC=C(C)C)NC(=O)[C@H](CCCCN)NC(=O)[C@@H](NC(=O)[C@H](CCCCN)NC(=O)[C@H](CO)NC(=O)[C@H](CCCCN)NC(=O)c1ccccc1N)[C@@H](C)O)C(=O)N[C@@H](CCSC)C(=O)O (H-[2Abz]KSKTKC(Farnesyl)K(Dnp)IM-OH)
- Vmax/Km (Saccharomyces cerevisiae [2]): 8.6 ×10⁻⁴ L/min
- Km (Saccharomyces cerevisiae [3]): 6.4 µM
- Vmax (Saccharomyces cerevisiae [3]): 5.6 nmol/min/mg

SMILES: CC[C@H](C)[C@H](NC(=O)[C@@H](NC(=O)[C@H](CSC/C=C(\C)CC/C=C(\C)CCC=C(C)C)NC(=O)[C@H](CCCCN)NC(=O)[C@@H](NC(=O)[C@H](Cc1ccc(C(=O)c2ccccc2)cc1)NC(=O)[C@H](CO)NC(=O)[C@H](CCCCN)NCCOCCOCCOC(=O)CCCC[C@@H]1SC[C@@H]2NC(=O)N[C@@H]21)[C@@H](C)O)C(C)C)C(=O)N[C@@H](CCSC)C(=O)O (H-[X1]S[Bpa]TKC(Farnesyl)VIM-OH)
- Activity (Saccharomyces cerevisiae [1]): Active

Reference: ChEMBL document CHEMBL2203008, “Photoaffinity labeling of Ras converting enzyme using peptide substrates that incorporate benzoylphenylalanine (Bpa) residues: improved labeling and structural implications” (Bioorg Med Chem, 2011)
